Published values from different studies.
Lines come from different studies, so protocols differ.
Target: Mitogen-activated protein kinase kinase kinase 13 (MAP3K13, Homo sapiens, UniProt O43283)
Concentration: 1 µM
Sequence (O43283 1-966, as in one of the studies): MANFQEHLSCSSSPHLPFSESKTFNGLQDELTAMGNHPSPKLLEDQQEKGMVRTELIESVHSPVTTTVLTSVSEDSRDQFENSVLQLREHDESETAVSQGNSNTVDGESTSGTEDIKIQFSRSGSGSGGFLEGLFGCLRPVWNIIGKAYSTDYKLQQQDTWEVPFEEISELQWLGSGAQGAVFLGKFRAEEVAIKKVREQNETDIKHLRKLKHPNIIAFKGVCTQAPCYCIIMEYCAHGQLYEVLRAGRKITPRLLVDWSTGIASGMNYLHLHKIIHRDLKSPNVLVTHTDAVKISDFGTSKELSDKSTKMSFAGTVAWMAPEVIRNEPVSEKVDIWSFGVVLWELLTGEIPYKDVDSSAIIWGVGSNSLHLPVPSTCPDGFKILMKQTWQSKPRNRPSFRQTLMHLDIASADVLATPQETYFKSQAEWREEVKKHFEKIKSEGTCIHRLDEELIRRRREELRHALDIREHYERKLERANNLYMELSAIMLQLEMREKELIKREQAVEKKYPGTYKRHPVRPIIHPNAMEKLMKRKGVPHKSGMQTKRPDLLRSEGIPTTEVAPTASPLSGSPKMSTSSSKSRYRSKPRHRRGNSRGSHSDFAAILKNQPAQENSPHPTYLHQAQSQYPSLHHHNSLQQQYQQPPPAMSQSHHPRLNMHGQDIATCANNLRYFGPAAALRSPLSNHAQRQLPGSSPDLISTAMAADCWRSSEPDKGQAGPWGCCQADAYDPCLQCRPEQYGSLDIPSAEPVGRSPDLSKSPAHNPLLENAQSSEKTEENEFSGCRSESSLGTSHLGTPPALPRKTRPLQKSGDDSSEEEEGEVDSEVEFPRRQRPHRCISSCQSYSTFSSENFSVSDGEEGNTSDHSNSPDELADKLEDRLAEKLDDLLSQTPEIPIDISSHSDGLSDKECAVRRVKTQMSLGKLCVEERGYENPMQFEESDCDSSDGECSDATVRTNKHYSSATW

The remaining binding of `O=C(c1ccc(Nc2ncc(Cl)c(-c3cc4ccccc4s3)n2)cc1)N1CCC(N2CCCC2)CC1` is reported as 46% (binding, competition with immobilised ligand).
`C[C@@H]1CCN(c2nccc(-c3cnn4ncccc34)n2)C1` gave a remaining binding of 71% (binding).
`CN1CCN(c2cnc3c(C4CCN(C(=O)c5ccc(OC(F)(F)F)cc5N)CC4)ncnc3c2)CC1` has a remaining binding of 100% (cell-free assay, competition with immobilised ligand).
With `CN(c1nccc(-c2cnn3ncccc23)n1)C1CC1` the remaining binding was 18% (binding).
`O=C(NCC1CCOCC1)c1n[nH]cc1NC(=O)c1c(F)cccc1F` has a remaining binding of 84% (binding, competition with immobilised ligand).
For `C[C@H](NC(=O)c1cnc2n1[C@](C)(Cc1ccc(C#N)cc1)C(=O)N2c1cc(Cl)c(F)c(Cl)c1)C(=O)NC1(c2ccccn2)CC1`, the remaining binding was 100% (cell-free assay, competition with immobilised ligand).
`N[C@@H]1CCN(c2nccc(-c3cnn4ncccc34)n2)C1` gave a remaining binding of 100% (binding).
With `COc1cc(-c2cn(C3CCc4c(F)cccc4N(CC(F)(F)F)C3=O)nn2)ccc1-n1cnc(C)c1` (centres unmarked) the remaining binding was 75% (cell-free assay, competition with immobilised ligand).
For `Cc1cnn2ncc(-c3ccnc(N(C)C)n3)c2c1`, the remaining binding was 70% (binding).
With `O=C(NCCCN1CCOCC1)c1ccc(Nc2ncc(Cl)c(-c3ccc(Cl)s3)n2)cc1` the remaining binding was 92% (binding, competition with immobilised ligand).
`O=C(O)[C@@H]1[C@@H](Cn2nnc3ccccc3c2=O)CC[C@H]1C(=O)c1ccc(OCCC2CCOCC2)cc1` gave a remaining binding of 70% (cell-free assay, competition with immobilised ligand).
`CCN1CCN(Cc2ccc(C(=O)Nc3ccc(C)c(Oc4ccc5c(c4)CC(=O)N5)c3)cc2C(F)(F)F)CC1` gave a remaining binding of 100% (binding, competition with immobilised ligand).
The remaining binding of `CC(=O)N1CCC(c2ccc(C(=O)NC(=N)N)cc2C(F)(F)F)CC1` is reported as 100% (cell-free assay, competition with immobilised ligand).
With `Nc1ncc2c(n1)-c1c([nH]c3ccc(C#CC4CC4)cc13)CCCC2` the remaining binding was 61% (binding, competition with immobilised ligand).
The remaining binding of `COc1ccc2c(c1)O[C@H](c1ccc(OC)c(OC)c1)C[C@@H]2NC(=O)C1(c2ccc3c(c2)OC(F)(F)O3)CC1` is reported as 91% (cell-free assay, competition with immobilised ligand).
`COc1cnc(Nc2cccc(S(N)(=O)=O)c2)nc1N1CCN(c2ccccc2)C(=O)C1` has a remaining binding of 100% (binding, competition with immobilised ligand).
`CN(C)c1ncc(F)c(-c2cnn3ncccc23)n1` gave a remaining binding of 90% (binding).
`O=C(c1ccc(Nc2ncc(Cl)c(-c3ccc(Cl)s3)n2)cc1)N1CCC(N2CCCC2)CC1` has a remaining binding of 48% (binding, competition with immobilised ligand).
The remaining binding of `CC1CCCN1c1nccc(-c2cnn3ncccc23)n1` (centres unmarked) is reported as 100% (binding).
`CNC(=O)[C@@H]1CC[C@@H](n2c(-c3ccc4cnccc4c3)nc3ccc(C(=O)NCc4cccc(C(N)=O)c4)cc32)C1` has a remaining binding of 100% (binding, competition with immobilised ligand).
